According to ChEMBL document CHEMBL1153911 (Bioorg Med Chem Lett, 2009):

Assays:
Mu-type opioid receptor [1] = molecular target: T1, Mu-type opioid receptor (Homo sapiens, UniProt P35372); assay: […] activity against mu opioid receptor expressed in CHO cells assessed as stimulation [35S]GTPgammaS binding relative to DAMGO; assay type: functional, cell-based; design: concentration or dose not given beside the values
Method in brief: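 Membranes (10 µg) from the same receptor-expressing CHO cells incubated 30 min with 10 µM GDP, 0.1 nM [35S]GTPγS and varying drug concentrations. Nonspecific binding defined by 10 µM unlabelled GTPγS. Relative Emax and EC50 from nonlinear regression of concentration-effect curves.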

Mu-type opioid receptor [2] = molecular target: T1, Mu-type opioid receptor; assay: Displacement of [3H]DAMGO from mu opioid receptor expressed in CHO cells; assay type: cell-based
[3] = molecular target: Kappa-type opioid receptor (Homo sapiens, UniProt P41145); assay: Displacement of [3H]norBNI from kappa opioid receptor expressed in CHO cells; assay type: cell-based
Sequence of Kappa-type opioid receptor (P41145 whole entry): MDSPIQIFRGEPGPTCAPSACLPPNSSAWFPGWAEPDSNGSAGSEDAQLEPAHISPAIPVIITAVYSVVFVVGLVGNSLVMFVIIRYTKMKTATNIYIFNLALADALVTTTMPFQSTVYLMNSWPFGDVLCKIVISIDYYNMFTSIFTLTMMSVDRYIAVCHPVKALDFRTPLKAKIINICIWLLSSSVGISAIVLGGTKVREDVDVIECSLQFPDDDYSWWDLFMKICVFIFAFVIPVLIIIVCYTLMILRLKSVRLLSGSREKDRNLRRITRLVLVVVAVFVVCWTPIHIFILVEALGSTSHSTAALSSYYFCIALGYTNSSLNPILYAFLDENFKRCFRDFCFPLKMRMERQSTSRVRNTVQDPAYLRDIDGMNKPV

[4] = molecular target: Delta-type opioid receptor (Homo sapiens, UniProt P41143); assay: Displacement of [3H]NTI from delta opioid receptor expressed in CHO cells; assay type: cell-based
Sequence of Delta-type opioid receptor (P41143 whole entry): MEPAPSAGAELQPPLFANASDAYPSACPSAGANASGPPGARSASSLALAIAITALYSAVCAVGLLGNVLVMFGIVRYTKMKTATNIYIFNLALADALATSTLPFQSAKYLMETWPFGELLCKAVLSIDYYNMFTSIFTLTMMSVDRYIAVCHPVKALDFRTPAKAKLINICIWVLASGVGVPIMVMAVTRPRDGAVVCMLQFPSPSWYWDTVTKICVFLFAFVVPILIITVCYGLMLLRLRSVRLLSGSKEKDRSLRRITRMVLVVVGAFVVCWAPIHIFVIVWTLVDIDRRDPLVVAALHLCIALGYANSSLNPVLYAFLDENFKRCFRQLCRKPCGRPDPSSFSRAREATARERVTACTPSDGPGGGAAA
Method in brief: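 CHO cell membranes (50 µg) expressing cloned mu, delta or kappa opioid receptors, labelled with […] (mu), [3H]NTI (delta) or [3H]norBNI (kappa), with varying drug concentrations, 90 min at 30 °C. IC50 from Hill-plot linear regression, converted to Ki by Cheng-Prusoff.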

Homo sapiens [5] = organism: Homo sapiens; assay: Selectivity ratio of Ki for delta opioid receptor to Ki for mu opioid receptor
Method in brief: (§1)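 CHO cell membranes (50 µg) expressing cloned mu, delta or kappa opioid receptors, labelled with […] (mu), [3H]NTI (delta) or [3H]norBNI (kappa), with varying drug concentrations, 90 min at 30 °C. […] IC50 from Hill-plot linear regression, converted to Ki by Cheng-Prusoff.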

Homo sapiens [6] = organism: Homo sapiens; assay: Selectivity ratio of Ki for kappa opioid receptor to Ki for mu opioid receptor; method in brief: as §1
Mu-type opioid receptor [7] = molecular target: T1, Mu-type opioid receptor; settings: CHO

T1 sequence (P35372 whole entry): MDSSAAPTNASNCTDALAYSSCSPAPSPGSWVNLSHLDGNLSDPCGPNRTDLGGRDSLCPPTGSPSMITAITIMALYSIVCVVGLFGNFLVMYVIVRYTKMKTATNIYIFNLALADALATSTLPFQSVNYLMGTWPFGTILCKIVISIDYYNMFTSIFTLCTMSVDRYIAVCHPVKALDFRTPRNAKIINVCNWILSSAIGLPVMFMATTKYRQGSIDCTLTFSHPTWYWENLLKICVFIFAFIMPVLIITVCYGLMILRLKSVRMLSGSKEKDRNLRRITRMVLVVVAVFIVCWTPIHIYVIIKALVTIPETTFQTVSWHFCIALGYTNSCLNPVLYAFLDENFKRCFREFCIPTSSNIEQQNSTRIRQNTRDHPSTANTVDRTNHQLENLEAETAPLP

Row | SMILES | Activity (Mu-type opioid receptor [1]) | Ki (Mu-type opioid receptor [2]) | Ki [3] | Ki [4] | Ratio Ki (Homo sapiens [5]) | Ratio Ki (Homo sapiens [6]) | Ke (Mu-type opioid receptor [7])
1 | COC(=O)/C=C/C(=O)N[C@@H]1CC[C@@]2(O)[C@H]3Cc4ccc(O)c5c4[C@@]2(CCN3CC2CC2)[C@H]1O5 | 0% | 0.41 nM | 0.94 nM | 27.8 nM | – | – | –
2 | O=C(O[C@@]12CCC(=O)[C@@H]3Oc4c(O)ccc5c4[C@@]31CCN(CC1CC1)[C@@H]2C5)c1cnc2ccccc2c1 | 22% | – | – | – | 304 | 55 | –
3 | C[C@@H](O)[C@H](NC(=O)[C@H](NC(=O)[C@@H](NC(=O)[C@H](CCCNC(=N)N)NC(=O)C(Cc1c[nH]c2ccccc12)NC(=O)[C@@H](Cc1ccc(O)cc1)NC(=O)[C@H](CS)NC(=O)[C@H](N)Cc1ccccc1)[C@@H](C)O)C(C)(C)S)C(=O)O (stereo in doubt) | 0% | – | – | – | 713 | 501 | –
4 | O=C(O[C@@]12CCC(=O)[C@@H]3Oc4c(O)ccc5c4[C@@]31CCN(CC1CC1)[C@@H]2C5)c1cccnc1 | 0% | – | – | – | 107 | 30 | –
5 | COc1cccc2c1[C@]13CCN(CC4CC4)[C@H](C2)[C@]1(OC)CCC(=O)C3 | – | – | – | – | 40 | 45 | –
6 | O=C(O[C@@]12CCC(=O)[C@@H]3Oc4c(O)ccc5c4[C@@]31CCN(CC1CC1)[C@@H]2C5)c1ccncc1 | 0% | – | – | – | 73 | 9 | –
7 | O=C(O[C@@]12CCC(=O)[C@@H]3Oc4c(O)ccc5c4[C@@]31CCN(CC1CC1)[C@@H]2C5)c1cc2ccccc2cn1 | 0% | – | – | – | > 146 | > 146 | –
8 | O=C(O[C@@]12CCC(=O)[C@@H]3Oc4c(O)ccc5c4[C@@]31CCN(CC1CC1)[C@@H]2C5)c1ccc2ccccc2c1 | 0% | – | – | – | 4 | < 1 | –
9 | O=C(O[C@@]12CCC(=O)[C@@H]3Oc4c(O)ccc5c4[C@@]31CCN(CC1CC1)[C@@H]2C5)c1ccc2ccccc2n1 | 0% | – | – | – | 16 | 47 | –
10 | O=C(O[C@@]12CCC(=O)[C@@H]3Oc4c(O)ccc5c4[C@@]31CCN(CC1CC1)[C@@H]2C5)c1ccccc1 | 0% | – | – | – | > 81 | 5 | –
11 | O=C(O[C@@]12CCC(=O)[C@@H]3Oc4c(O)ccc5c4[C@@]31CCN(CC1CC1)[C@@H]2C5)c1ccccn1 | 0% | – | – | – | 838 | 182 | 0.2 nM
